What was measured:
Format in all cases: functional
[1] = system: Bacteroides thetaiotaomicron; experiment: Antimicrobial activity against Bacteroides thetaiotaomicron clinical isolate after 18 to 22 hrs by broth microdilution method in presence of beta-lactamase inhibitor Tazobactam
[2] = system: Staphylococcus haemolyticus; experiment: Antimicrobial activity against Staphylococcus haemolyticus clinical isolate after 18 to 22 hrs by broth microdilution method in presence of beta-lactamase inhibitor BLI-489
How it was run: (§1)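 CLSI broth microdilution in Mueller-Hinton II broth. Serial dilutions of piperacillin were tested with BLI-489 held at a constant 4 μg/ml. Inoculum was 10^5 CFU/ml. Plates were incubated 18 to 22 h at 35°C in ambient air. MIC was the lowest concentration giving complete growth inhibition by unaided eye.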

Acinetobacter johnsonii [3] = experiment: Antimicrobial activity against Acinetobacter johnsonii clinical isolate after 18 to 22 hrs by broth microdilution method in presence of beta-lactamase inhibitor Tazobactam
How it was run: (§2)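 Piperacillin-tazobactam was tested on recent clinical isolates by CLSI broth microdilution in Mueller-Hinton II broth, with tazobactam at constant 4 μg/ml. Wells held 10^5 CFU/ml and were incubated 18 to 22 h at 35°C in ambient air. MIC was the lowest concentration with no growth visible to the unaided eye.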

Serratia marcescens = experiment: Antimicrobial activity against AmpC beta-lactamase-producing Serratia marcescens clinical isolate after 18 to 22 hrs by broth microdilution method in presence of beta-lactamase inhibitor BLI-489
How it was run: (§3)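 CLSI broth microdilution in Mueller-Hinton II broth. Piperacillin serial dilutions were combined with BLI-489 held constant at 4 μg/ml. Inoculum was 10^5 CFU/ml. Plates were incubated 18 to 22 h at 35°C in ambient air. MIC was the lowest concentration completely inhibiting growth seen by the unaided eye. Piperacillin-tazobactam interpretive criteria were applied.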

[4] = system: Staphylococcus epidermidis; experiment: Antimicrobial activity against methicillin-susceptible Staphylococcus epidermidis clinical isolate after 18 to 22 hrs by broth microdilution method in presence of beta-lactamase inhibitor Tazobactam
How it was run: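 CLSI broth microdilution of piperacillin-tazobactam in Mueller-Hinton II broth with serial dilutions. Inoculum was 10^5 CFU/ml. Incubation was 18 to 22 h at 35°C in ambient air. MIC was read as the lowest concentration giving complete inhibition of growth visible to the unaided eye.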

Acinetobacter junii = experiment: Antimicrobial activity against Acinetobacter junii clinical isolate after 18 to 22 hrs by broth microdilution method in presence of beta-lactamase inhibitor Tazobactam; how it was run: as §2
Acinetobacter baumannii [5] = experiment: Antimicrobial activity against Acinetobacter baumannii clinical isolate after 18 to 22 hrs by broth microdilution method in presence of beta-lactamase inhibitor BLI-489; how it was run: as §3
Acinetobacter baumannii [6] = experiment: Antimicrobial activity against Acinetobacter baumannii clinical isolate after 18 to 22 hrs by broth microdilution method in presence of beta-lactamase inhibitor Tazobactam; how it was run: as §2
Enterococcus avium = experiment: Antimicrobial activity against Enterococcus avium clinical isolate after 18 to 22 hrs by broth microdilution method in presence of beta-lactamase inhibitor BLI-489; how it was run: as §3
Haemophilus influenzae = experiment: Antimicrobial activity against beta-lactamase-producing Haemophilus influenzae clinical isolate after 18 to 22 hrs by broth microdilution method in presence of beta-lactamase inhibitor BLI-489
How it was run: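 Haemophilus isolates were tested in Haemophilus test medium by CLSI broth microdilution. Serial piperacillin dilutions carried BLI-489 fixed at 4 μg/ml. Inoculum was 10^5 CFU/ml, incubated 18 to 22 h at 35°C in ambient air. MIC was the lowest concentration completely inhibiting growth by eye.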

Citrobacter koseri = experiment: Antimicrobial activity against Citrobacter koseri clinical isolate after 18 to 22 hrs by broth microdilution method in presence of beta-lactamase inhibitor BLI-489; how it was run: as §3
Streptococcus pneumoniae [7] = experiment: Antimicrobial activity against penicillin-resistant Streptococcus pneumoniae clinical isolate after 18 to 22 hrs by broth microdilution method in presence of beta-lactamase inhibitor BLI-489
How it was run: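 CLSI broth microdilution in Mueller-Hinton II broth with 5% lysed horse blood. Antibiotic in serial dilution with the β-lactamase inhibitor held at a constant 4 μg/ml. Inoculum 10^5 CFU/ml. Incubated 18 to 22 h at 35°C in ambient air. MIC is the lowest concentration with no growth visible to the eye.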

Enterococcus gallinarum = experiment: Antimicrobial activity against Enterococcus gallinarum clinical isolate after 18 to 22 hrs by broth microdilution method in presence of beta-lactamase inhibitor Tazobactam
How it was run: (§4)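 Piperacillin-tazobactam was tested by CLSI broth microdilution in Mueller-Hinton II broth against clinical isolates. Inoculum was 10^5 CFU/ml, with 18 to 22 h incubation at 35°C in ambient air. MIC was read as the lowest concentration completely inhibiting visible growth.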

Enterococcus hirae = experiment: Antimicrobial activity against Enterococcus hirae clinical isolate after 18 to 22 hrs by broth microdilution method in presence of beta-lactamase inhibitor BLI-489; how it was run: as §1
Streptococcus pneumoniae [8] = experiment: Antimicrobial activity against penicillin-susceptible Streptococcus pneumoniae clinical isolate after 18 to 22 hrs by broth microdilution method in presence of beta-lactamase inhibitor Tazobactam
How it was run: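 Broth microdilution per CLSI in Mueller-Hinton II broth supplemented with 5% lysed horse blood, using serial dilutions of piperacillin-tazobactam. Inoculum was 10^5 CFU/ml. Incubation was 18 to 22 h at 35°C in ambient air. MIC was the lowest concentration with no growth visible to the unaided eye.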

Acinetobacter johnsonii [9] = experiment: Antimicrobial activity against Acinetobacter johnsonii clinical isolate after 18 to 22 hrs by broth microdilution method in presence of beta-lactamase inhibitor BLI-489; how it was run: as §3
Enterococcus faecium = experiment: Antimicrobial activity against Enterococcus faecium clinical isolate after 18 to 22 hrs by broth microdilution method in presence of beta-lactamase inhibitor BLI-489; how it was run: as §1
Klebsiella aerogenes = experiment: Antimicrobial activity against Enterobacter aerogenes clinical isolate after 18 to 22 hrs by broth microdilution method in presence of beta-lactamase inhibitor Tazobactam; how it was run: as §2
Klebsiella oxytoca = experiment: Antimicrobial activity against Klebsiella oxytoca clinical isolate after 18 to 22 hrs by broth microdilution method in presence of beta-lactamase inhibitor BLI-489; how it was run: as §1
Proteus vulgaris = experiment: Antimicrobial activity against Proteus vulgaris clinical isolate after 18 to 22 hrs by broth microdilution method in presence of beta-lactamase inhibitor Tazobactam; how it was run: as §4
Burkholderia cepacia = experiment: Antimicrobial activity against Burkholderia cepacia clinical isolate after 18 to 22 hrs by broth microdilution method in presence of beta-lactamase inhibitor BLI-489; how it was run: as §3
Proteus mirabilis = experiment: Antimicrobial activity against Proteus mirabilis clinical isolate after 18 to 22 hrs by broth microdilution method in presence of beta-lactamase inhibitor BLI-489; how it was run: as §1

What does the source list for `CCN1CCN(C(=O)N[C@@H](C(=O)N[C@@H]2C(=O)N3[C@@H]2SC(C)(C)[C@@H]3C(=O)O)c2ccccc2)C(=O)C1=O` [PIPERACILLIN]?
MIC50 [1]: 4 µg/mL; MIC90 [1]: 8 µg/mL; MIC50 [2]: 32 µg/mL; MIC90 [2]: > 128 µg/mL; MIC50 (Acinetobacter johnsonii [3]): ≤ 0.12 µg/mL; MIC90 (Acinetobacter johnsonii [3]): 32 µg/mL; MIC50 (Serratia marcescens): 2 µg/mL; MIC90 (Serratia marcescens): 8 µg/mL; MIC50 [4]: 0.25 µg/mL; MIC90 [4]: 0.5 µg/mL; MIC50 (Acinetobacter junii): ≤ 0.12 µg/mL; MIC90 (Acinetobacter junii): 32 µg/mL; MIC50 (Acinetobacter baumannii [5]): > 128 µg/mL; MIC90 (Acinetobacter baumannii [5]): > 128 µg/mL; MIC50 (Acinetobacter baumannii [6]): > 128 µg/mL; MIC90 (Acinetobacter baumannii [6]): > 128 µg/mL; MIC50 (Enterococcus avium): 8 µg/mL; MIC90 (Enterococcus avium): 32 µg/mL; MIC (Haemophilus influenzae): ≤ 0.004 µg/mL; MIC50 (Haemophilus influenzae): ≤ 0.004 µg/mL; MIC90 (Haemophilus influenzae): ≤ 0.004 µg/mL; MIC50 (Citrobacter koseri): 2 µg/mL; MIC90 (Citrobacter koseri): 8 µg/mL; MIC50 (Streptococcus pneumoniae [7]): 2 µg/mL; MIC90 (Streptococcus pneumoniae [7]): 4 µg/mL; MIC50 (Enterococcus gallinarum): 4 µg/mL; MIC90 (Enterococcus gallinarum): 16 µg/mL; MIC50 (Enterococcus hirae): 2 µg/mL; MIC90 (Enterococcus hirae): 8 µg/mL; MIC50 (Streptococcus pneumoniae [8]): 0.008 µg/mL; MIC90 (Streptococcus pneumoniae [8]): 0.015 µg/mL; MIC50 (Acinetobacter johnsonii [9]): 4 µg/mL; MIC90 (Acinetobacter johnsonii [9]): 16 µg/mL; MIC50 (Enterococcus faecium): 4 µg/mL; MIC90 (Enterococcus faecium): > 128 µg/mL; MIC50 (Klebsiella aerogenes): 64 µg/mL; MIC90 (Klebsiella aerogenes): 128 µg/mL; MIC50 (Klebsiella oxytoca): 2 µg/mL; MIC90 (Klebsiella oxytoca): 8 µg/mL; MIC50 (Proteus vulgaris): 0.5 µg/mL; MIC90 (Proteus vulgaris): 2 µg/mL; MIC50 (Burkholderia cepacia): 1 µg/mL; MIC90 (Burkholderia cepacia): 2 µg/mL; MIC50 (Proteus mirabilis): 0.25 µg/mL; MIC90 (Proteus mirabilis): 0.5 µg/mL
